# Results from ChEMBL document CHEMBL4699498 (J Med Chem, 2020).
# The source made the active and inactive calls. The calls are words filed in the database; no cut-off is given here.
# Tests used:
# [1] = target: T1, Protein cereblon/Poly [ADP-ribose] polymerase 1 (Homo sapiens, UniProt P09874+Q96SW2); test: Protac activity at CRBN/PARP1 in human Capan1 cells assessed as induction of PARP1 degradation at 1 to 1000 nM incubated for 24 hrs by Western blot analysis; type: cell-based; conditions: CAPAN-1, dose nM 1-1000, time 24.0 hrs
# Outline: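 Capan-1 cells were treated 24 h (1-1000 nM, or a wider dose range for DC50). Lysis was in RIPA buffer with protease inhibitors, and 20-30 μg protein was blotted. PARP1 was normalized to β-tubulin and to DMSO control, quantified by densitometry. DC50 came from two independent experiments.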
# Target sequence in this assay (P09874 2-1014 limits assumed): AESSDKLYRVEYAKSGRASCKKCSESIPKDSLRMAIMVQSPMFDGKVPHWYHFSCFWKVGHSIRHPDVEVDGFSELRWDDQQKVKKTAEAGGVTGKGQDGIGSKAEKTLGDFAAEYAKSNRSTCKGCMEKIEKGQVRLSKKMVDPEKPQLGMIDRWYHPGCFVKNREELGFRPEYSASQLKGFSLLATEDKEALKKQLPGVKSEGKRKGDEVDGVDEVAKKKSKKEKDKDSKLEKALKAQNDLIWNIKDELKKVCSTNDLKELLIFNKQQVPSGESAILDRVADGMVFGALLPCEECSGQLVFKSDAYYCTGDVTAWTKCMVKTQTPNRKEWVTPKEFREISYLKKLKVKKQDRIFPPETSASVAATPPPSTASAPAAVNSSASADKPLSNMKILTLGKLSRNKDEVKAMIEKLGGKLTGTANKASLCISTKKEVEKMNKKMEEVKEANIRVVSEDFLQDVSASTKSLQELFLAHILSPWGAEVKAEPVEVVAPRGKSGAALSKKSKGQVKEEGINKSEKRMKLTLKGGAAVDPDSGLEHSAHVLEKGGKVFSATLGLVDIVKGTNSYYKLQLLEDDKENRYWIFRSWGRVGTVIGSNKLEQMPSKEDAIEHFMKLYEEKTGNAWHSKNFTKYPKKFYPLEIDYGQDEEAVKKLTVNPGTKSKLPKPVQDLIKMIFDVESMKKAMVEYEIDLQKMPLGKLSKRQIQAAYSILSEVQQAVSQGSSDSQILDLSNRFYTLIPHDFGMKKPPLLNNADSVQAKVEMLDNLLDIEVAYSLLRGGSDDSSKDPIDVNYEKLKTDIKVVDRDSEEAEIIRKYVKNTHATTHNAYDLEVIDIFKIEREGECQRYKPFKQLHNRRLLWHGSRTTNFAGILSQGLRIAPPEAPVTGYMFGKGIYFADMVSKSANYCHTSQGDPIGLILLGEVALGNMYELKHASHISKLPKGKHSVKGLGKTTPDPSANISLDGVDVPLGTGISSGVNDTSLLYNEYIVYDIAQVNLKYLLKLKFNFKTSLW
# Target sequence in this assay (Q96SW2 whole entry partner): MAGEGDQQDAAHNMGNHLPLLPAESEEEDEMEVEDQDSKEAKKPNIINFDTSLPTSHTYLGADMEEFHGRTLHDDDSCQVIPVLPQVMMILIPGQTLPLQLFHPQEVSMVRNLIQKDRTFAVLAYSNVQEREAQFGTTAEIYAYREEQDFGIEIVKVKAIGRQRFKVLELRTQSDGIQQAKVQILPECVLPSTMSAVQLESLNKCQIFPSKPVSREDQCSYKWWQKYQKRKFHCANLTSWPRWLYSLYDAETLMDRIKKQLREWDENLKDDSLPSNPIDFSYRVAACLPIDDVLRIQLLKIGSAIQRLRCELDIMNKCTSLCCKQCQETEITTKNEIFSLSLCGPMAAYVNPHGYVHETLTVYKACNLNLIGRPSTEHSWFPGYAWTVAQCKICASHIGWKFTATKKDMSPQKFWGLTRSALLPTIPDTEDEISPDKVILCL
# [2] = target: T1, Protein cereblon/Poly [ADP-ribose] polymerase 1; test: Protac activity at CRBN/PARP1 in human SW-620 cells assessed as induction of PARP1 degradation incubated for 24 hrs by Western blot analysis; type: cell-based
# Outline: (§1)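 Concentration-response over a wide range, 24 h exposure; PARP1 quantified by western blot and normalized to β-tubulin density; DC50 derived from two biologically independent experiments.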
# Target sequence in this assay (P09874 whole entry): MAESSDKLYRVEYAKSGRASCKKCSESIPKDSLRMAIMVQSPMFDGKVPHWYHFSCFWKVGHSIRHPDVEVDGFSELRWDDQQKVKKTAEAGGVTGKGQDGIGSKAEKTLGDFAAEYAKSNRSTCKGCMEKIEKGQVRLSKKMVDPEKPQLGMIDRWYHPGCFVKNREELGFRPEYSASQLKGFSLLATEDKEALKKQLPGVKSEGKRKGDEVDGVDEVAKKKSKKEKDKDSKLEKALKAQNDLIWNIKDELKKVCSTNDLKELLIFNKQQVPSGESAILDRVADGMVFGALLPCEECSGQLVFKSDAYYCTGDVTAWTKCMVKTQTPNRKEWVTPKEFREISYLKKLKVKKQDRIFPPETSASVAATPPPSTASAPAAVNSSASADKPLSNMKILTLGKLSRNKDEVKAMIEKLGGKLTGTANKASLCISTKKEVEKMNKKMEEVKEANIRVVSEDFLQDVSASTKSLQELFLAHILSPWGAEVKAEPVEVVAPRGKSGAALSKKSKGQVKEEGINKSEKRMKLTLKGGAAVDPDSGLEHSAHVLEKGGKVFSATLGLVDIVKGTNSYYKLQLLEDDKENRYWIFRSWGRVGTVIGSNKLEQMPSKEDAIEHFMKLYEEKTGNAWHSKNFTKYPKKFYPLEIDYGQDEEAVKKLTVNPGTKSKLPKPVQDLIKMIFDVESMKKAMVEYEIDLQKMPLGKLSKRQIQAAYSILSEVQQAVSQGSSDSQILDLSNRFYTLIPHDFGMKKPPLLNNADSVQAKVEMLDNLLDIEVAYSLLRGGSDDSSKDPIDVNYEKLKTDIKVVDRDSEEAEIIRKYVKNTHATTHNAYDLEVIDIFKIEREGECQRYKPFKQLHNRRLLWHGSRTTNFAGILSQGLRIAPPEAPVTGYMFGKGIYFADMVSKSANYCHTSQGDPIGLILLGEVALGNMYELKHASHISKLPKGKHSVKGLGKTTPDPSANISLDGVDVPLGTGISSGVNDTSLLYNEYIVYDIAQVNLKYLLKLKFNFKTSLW
# Target sequence in this assay (Q96SW2 whole entry): as the sequence (Q96SW2 whole entry partner) above
# [3] = target: T1, Protein cereblon/Poly [ADP-ribose] polymerase 1; test: Protac activity at CRBN/PARP1 in human CAPAN-1 cells assessed as induction of PARP1 degradation at 100 nM measured after 6 hrs by Western blot analysis; type: cell-based
# Outline: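 Capan-1 cells were treated with 100 nM over a time course. PARP1 was measured by western blot and normalized to β-tubulin.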
# Target sequence in this assay (P09874 2-1014 limits assumed): as the sequence (P09874 2-1014 limits assumed) above
# Target sequence in this assay (Q96SW2 whole entry partner): as the sequence (Q96SW2 whole entry partner) above
# [4] = target: T1, Protein cereblon/Poly [ADP-ribose] polymerase 1; test: Protac activity at CRBN/PARP1 in human 22Rv1 cells assessed as induction of PARP1 degradation measured after 24 hrs by Western blot analysis; type: cell-based
# Outline: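 The cell line was treated 24 h across a concentration range. PARP1 was measured by western blot against β-tubulin. DC50 is the average of two biologically independent experiments.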
# Target sequence in this assay (P09874 whole entry): as the sequence (P09874 whole entry) above
# Target sequence in this assay (Q96SW2 whole entry): as the sequence (Q96SW2 whole entry partner) above
# [5] = target: T1, Protein cereblon/Poly [ADP-ribose] polymerase 1; test: Protac activity at CRBN/PARP1 in human MDA-MB-231 cells assessed as induction of PARP1 degradation measured after 24 hrs by Western blot analysis; type: cell-based; outline: as §1
# Target sequence in this assay (P09874 whole entry): as the sequence (P09874 whole entry) above
# Target sequence in this assay (Q96SW2 whole entry): as the sequence (Q96SW2 whole entry partner) above
# [6] = target: T1, Protein cereblon/Poly [ADP-ribose] polymerase 1; test: Protac activity at CRBN/PARP1 in human LNCaP cells assessed as induction of PARP1 degradation at 30 nM incubated for 1 to 24 hrs by Western blot analysis; type: cell-based; conditions: time hrs 1-24
# Target sequence in this assay (P09874 2-1014 limits assumed): as the sequence (P09874 2-1014 limits assumed) above
# Target sequence in this assay (Q96SW2 whole entry partner): as the sequence (Q96SW2 whole entry partner) above
# [7] = target: T1, Protein cereblon/Poly [ADP-ribose] polymerase 1; test: Protac activity at CRBN/PARP1 in human MDA-MB-231 cells assessed as induction of PARP1 degradation at 30 nM incubated for 1 to 24 hrs by Western blot analysis; type: cell-based; conditions: time hrs 1-24
# Target sequence in this assay (P09874 2-1014 limits assumed): as the sequence (P09874 2-1014 limits assumed) above
# Target sequence in this assay (Q96SW2 whole entry partner): as the sequence (Q96SW2 whole entry partner) above
# [8] = tested on: HCC1937; test: Antiproliferation activity against human HCC1937 assessed as cell growth inhibition incubated for 7 days by CCK-8 assay; type: functional, cell-based; conditions: time 7.0 day
# Outline: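 Cells were sub-cultured at least twice and seeded for 24 h before dosing. Compounds came from 10 mM DMSO stocks, given as 10 points of 3-fold serial dilution starting at 10-20 μM. Incubation was about 7 days (Capan-1 13 days) at 37 °C, 5% CO2. Read-out was CCK-8 absorbance at 450 nm, as % growth versus DMSO wells (duplicate wells). IC50 was fitted by nonlinear regression; three independent experiments.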
# [9] = tested on: L02; test: Cytotoxicity against human L02 cells assessed as reduction in cell viability incubated for 120 hrs by CCK-8 assay; type: cell-based; conditions: l02, 120 h
# [10] = tested on: HEK293; test: Cytotoxicity against human HEK293 cells assessed as cell viability incubated for 120 hrs by CCK-8 assay; type: cell-based; conditions: hek293, 120 h
# [11] = Tmax in ICR mouse at 25 mg/kg, ip by LC-tandem mass spectrometry analysis; type: ADME, organism-based; conditions: in vivo
# Outline: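 Female ICR mice (20-23 g, 6-7 weeks, n = 3) given a single 25 mg/kg ip dose in 5% DMSO/15% Solutol HS15/80% D5W; plasma at 0.5, 1, 2, 4, 6, 8 and 24 h, protein precipitated with methanol, drug quantified by LC-MS/MS against a standard curve.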
# [12] = tested on: Mus musculus; test: Induction of PARP1 degradation in SW-620 cells xenografted Balb/c mouse at 25 mg/kg, ip at 1 to 24 hrs by Western blotting analysis; type: functional, organism-based; conditions: time hrs 1-24
# Outline: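 Male BALB/c nude mice carried subcutaneous SW620 xenografts (6×10^6 cells); at 200-300 mm³ they were randomized. A single 25 mg/kg intraperitoneal dose was given. Tumors were harvested at 1, 3, 6 and 24 h, and vehicle controls at 3 h. Tumors were frozen, ground in liquid nitrogen, and PARP1 was analysed by western blot against β-tubulin.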
# [13] = tested on: SW-620; test: Potentiation of TMZ induced antitumor activity against SW-620 cells xenografted in Balb/c mouse assessed as tumor growth suppression at 10 mg/kg, po qd administered for 5 days; type: functional, organism-based; conditions: time 5.0 day
# Outline: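 Male BALB/c nude mice carried SW620 xenografts (6×10^6 cells s.c.), randomized at ~150 mm³ (6 per group). TMZ 50 mg/kg was given orally once daily on days 0-4, 45 min after the partner drug. Partners were 5 or 10 mg/kg intraperitoneally or 10 mg/kg by oral gavage, daily for 5 days. Vehicle was 5% DMSO/20% PEG400/10% Cremophor EL/65% saline. Tumor volume and body weight were recorded 2-3 times weekly.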
# [14] = Acute toxicity in Balb/c mouse xenografted with Capan1 cells assessed as mean weight loss at 50 mg/kg, ip qd administered for 5 days in presence of cisplatin measured on day 10 relative to control; type: organism-based; conditions: in vivo, 240 h, time 10 day
# Outline: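 Male BALB/c nude mice carried Capan-1 xenografts (5×10^6 cells s.c.), randomized at ~150 mm³ (6 per group). Treatment was 25 or 50 mg/kg intraperitoneally or 100 mg/kg by oral gavage, once daily on days 0-4. Cisplatin 6 mg/kg in saline was given intraperitoneally on day 2, 45 min after the partner drug. Tumor volume and body weight were measured 2-3 times weekly.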
# [15] = AUCall in ICR mouse at 25 mg/kg, ip by LC-tandem mass spectrometry analysis; type: ADME, organism-based; set-up: dose 25 mg/kg; conditions: in vivo
# Outline: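 Female ICR mice (20-23 g, 6-7 weeks old, n = 3) received a single 25 mg/kg intraperitoneal dose formulated in 5% DMSO/15% Solutol HS15/80% D5W. Plasma was sampled at 0.5, 1, 2, 4, 6, 8 and 24 h and protein-precipitated with methanol. Compound was quantified by LC-MS/MS against a standard curve.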
# [16] = target: T1, Protein cereblon/Poly [ADP-ribose] polymerase 1; test: Protac activity at CRBN/PARP1 in human MDA-MB-436 cells assessed as induction of PARP1 degradation at 30 nM measured after 2 hrs by Western blot analysis
# Target sequence in this assay (P09874 2-1014 limits assumed): as the sequence (P09874 2-1014 limits assumed) above
# Target sequence in this assay (Q96SW2 whole entry partner): as the sequence (Q96SW2 whole entry partner) above
# [17] = target: T1, Protein cereblon/Poly [ADP-ribose] polymerase 1; test: Protac activity at CRBN/PARP1 in human MDA-MB-436 cells assessed as induction of PARP1 degradation at 30 nM incubated for 24 hrs in presence of proteasome inhibitor MG132 by Western blot analysis
# Target sequence in this assay (P09874 2-1014 limits assumed): as the sequence (P09874 2-1014 limits assumed) above
# Target sequence in this assay (Q96SW2 whole entry partner): as the sequence (Q96SW2 whole entry partner) above
# [18] = target: T1, Protein cereblon/Poly [ADP-ribose] polymerase 1; test: Protac activity at CRBN/PARP1 in human MDA-MB-436 cells assessed as induction of PARP1 degradation at 30 nM incubated for 24 hrs in presence of proteasome inhibitor carfilzomib by Western blot analysis
smiles,measurement,setting,value
O=C(CCCCCCCCCCC(=O)N1CCN(C(=O)c2cc(Cc3n[nH]c(=O)c4ccccc34)ccc2F)CC1)NCCNc1cccc2c1C(=O)N(C1CCC(=O)NC1=O)C2=O (stereo not drawn),Activity,[1],Active
same,DC50,[2],0.509 nM
same,Activity,[3],Active
same,DC50,[4],0.512 nM
same,DC50,[5],0.228 nM
same,Activity,[6],Active
same,Activity,[7],Active
same,Activity,[8],Active
same,Activity,[9],Non-Toxic
same,Activity,[10],Non-Toxic
same,Tmax,[11],15 min
same,Activity,[12],Active
same,Activity,[13],Active
same,Activity,[14],12%
same,AUC,[15],5320 ng·h/mL
same,Activity,[16],Active
same,Activity,[17],inactive
same,Activity,[18],inactive
